Converted amounts (≈) assume the structure as drawn.
Assays:
Assay type in all cases: functional
Homo sapiens [1] = species: Homo sapiens; assay: Mortality rate stratified by 48 hrs MIC in susceptible Candida species infected patient
How it was run: (§1)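 Patients were fluconazole-treated nonneutropenic adults with candidemia. Isolate MICs were obtained by CLSI M27-A2 broth microdilution, read at 24 or 48 h. Patients were grouped by susceptibility breakpoint category. Mortality was compared by chi-square analysis.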

Candida [2] = assay: Ratio of AUC in surviving candidemia patient to MIC at 24 hrs against Candida species
How it was run: (§2)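 Bloodstream Candida isolates came from hospitalized adults treated with fluconazole. MICs were measured by CLSI M27-A2 broth microdilution in RPMI 1640-2% dextrose with 0.165 M MOPS, pH 7.0. Fluconazole was tested in doubling dilutions of 0.5–256 μg/ml at 35°C, read at 24 and 48 h as a marked drop in turbidity. AUC is the individual dose divided by clearance estimated from creatinine clearance. The ratio is AUC divided by the 24- or 48-h MIC.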

Nakaseomyces glabratus [3] = assay: Ratio of weight normalized daily dose in candidemia patient to MIC at 48 hrs against Candida glabrata
How it was run: (§3)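 MICs for patient Candida blood isolates were measured by CLSI M27-A2 microdilution in RPMI 1640-2% dextrose with 0.165 M MOPS, pH 7.0. Fluconazole was tested at 0.5–256 μg/ml in doubling dilutions, incubated at 35°C, and read at 24 h and 48 h by marked turbidity reduction. The fluconazole dose in mg/kg body weight was divided by the 24-h or 48-h MIC.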

Homo sapiens [4] = species: Homo sapiens; assay: Mortality rate stratified by 48 hrs MIC in dose-dependently susceptible Candida species infected patient; how it was run: as §1
Clavispora lusitaniae [5] = assay: Antimicrobial activity against Candida lusitaniae at 48 hrs
How it was run: (§4)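 Bloodstream isolates from hospitalized candidemia patients, stored at −70°C and subcultured overnight on Sabouraud dextrose agar. Tested by CLSI M27-A2 broth microdilution in RPMI 1640-2% dextrose with 0.165 M MOPS, pH 7.0. Fluconazole was given as serial doubling dilutions from 0.5 to 256.0 μg/ml. Inoculum was a 0.5 McFarland suspension diluted to 2×. Plates were incubated at 35°C. MIC was read at 24 and 48 h as a marked reduction in turbidity, with ATCC 6258 and ATCC 22019 as QC strains.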

Candida albicans [6] = assay: Ratio of weight normalized daily dose in candidemia patient to MIC against Candida albicans
How it was run: (§5)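 Fluconazole daily dose (mg/kg) of each nonneutropenic candidemia patient divided by the MIC of their bloodstream isolate. MIC by CLSI M27-A2 broth microdilution in RPMI 1640-2% dextrose, 0.165 M MOPS, pH 7.0. Serial doubling dilutions ran 0.5–256.0 μg/ml. Inoculum was a 0.5 McFarland suspension diluted to 2×. Incubated at 35°C; MIC read at 24 and 48 h as marked turbidity reduction.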

Candida [7] = assay: Ratio of weight normalized daily dose in surviving candidemia patient to MIC at 48 hrs against Candida species; how it was run: as §3
Homo sapiens [8] = species: Homo sapiens; assay: Mortality rate stratified by 24 hrs MIC in susceptible Candida species infected patient; how it was run: as §1
Candida tropicalis [9] = assay: Ratio of weight normalized daily dose in candidemia patient to MIC against Candida tropicalis; how it was run: as §3
Candida albicans [10] = assay: Ratio of AUC in candidemia patient to MIC against Candida albicans; how it was run: as §2
Candida tropicalis [11] = assay: Ratio of AUC in candidemia patient to MIC against Candida tropicalis; how it was run: as §2
Nakaseomyces glabratus [12] = assay: Antimicrobial activity against Candida glabrata at 48 hrs; how it was run: as §4
Homo sapiens [13] = species: Homo sapiens; assay: Ratio of weight normalized daily dose in non-surviving candidemia patient to MIC at 48 hrs against Candida species; how it was run: as §3
Candida albicans [14] = assay: Ratio of weight normalized daily dose in candidemia patient to MIC at 24 hrs against Candida albicans; how it was run: as §5
Nakaseomyces glabratus [15] = assay: Antimicrobial activity against Candida glabrata at 24 hrs; how it was run: as §4
Candida [16] = assay: Ratio of AUC in surviving candidemia patient to MIC at 48 hrs against Candida species; how it was run: as §2
Candida parapsilosis [17] = assay: Antimicrobial activity against Candida parapsilosis at 24 hrs; settings: Lodderomyces parapsilosis; how it was run: as §4
Homo sapiens [18] = species: Homo sapiens; assay: Mortality rate stratified by 24 hrs MIC in resistant Candida species infected patient; how it was run: as §1
Candida albicans [19] = assay: Ratio of weight normalized daily dose in candidemia patient to MIC at 48 hrs against Candida albicans; how it was run: as §5
Candida albicans [20] = assay: Antimicrobial activity against Candida albicans at 24 hrs; how it was run: as §4
Nakaseomyces glabratus [21] = assay: Ratio of weight normalized daily dose in candidemia patient to MIC against Candida glabrata; how it was run: as §3
Homo sapiens [22] = species: Homo sapiens; assay: Mortality rate in Candida tropicalis infected candidemia patient
How it was run: (§6)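 Subjects were adults (≥18 y) hospitalized >48 h before a Candida-positive blood culture, enrolled 2002–2005 at two hospitals, and treated with fluconazole. Patients were excluded if fluconazole started >24 h before culture or >2 days after it. Species was identified by Vitek YBC or API 20C Aux. Mortality is given per infecting species.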

Homo sapiens [23] = species: Homo sapiens; assay: Mortality rate in Candida lusitaniae infected candidemia patient; how it was run: as §6
Candida parapsilosis [24] = assay: Antimicrobial activity against Candida parapsilosis at 48 hrs; settings: Lodderomyces parapsilosis; how it was run: as §4
Homo sapiens [25] = species: Homo sapiens; assay: Mortality rate stratified by 48 hrs MIC in resistant Candida species infected patient; how it was run: as §1
Candida tropicalis [26] = assay: Antimicrobial activity against Candida tropicalis at 48 hrs; how it was run: as §4
Homo sapiens [27] = species: Homo sapiens; assay: Mortality rate in Candida albicans infected candidemia patient; how it was run: as §6
Clavispora lusitaniae [28] = assay: Ratio of AUC in candidemia patient to MIC against Candida lusitaniae; how it was run: as §2
Candida parapsilosis [29] = assay: Ratio of weight normalized daily dose in candidemia patient to MIC against Candida parapsilosis; how it was run: as §3
Homo sapiens [30] = species: Homo sapiens; assay: Mortality rate in Candida glabrata infected candidemia patient; how it was run: as §6
Candida albicans [31] = assay: Antimicrobial activity against Candida albicans at 48 hrs; how it was run: as §4
Nakaseomyces glabratus [32] = assay: Ratio of AUC in candidemia patient to MIC against Candida glabrata; how it was run: as §2
Candida [33] = assay: Ratio of weight normalized daily dose in surviving candidemia patient to MIC at 24 hrs against Candida species
How it was run: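 Weight-normalized fluconazole daily dose (mg/kg) was divided by the isolate MIC read at 24 h (CLSI M27-A2 broth microdilution, 35°C). Ratios were log10-transformed before analysis. Surviving patients were compared with nonsurvivors, with logistic regression used against mortality.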

Homo sapiens [34] = species: Homo sapiens; assay: Mortality rate stratified by 24 hrs MIC in dose-dependently susceptible Candida species infected patient; how it was run: as §1
Candida [35] = assay: Ratio of weight normalized daily dose in non-surviving candidemia patient to MIC at 24 hrs against Candida species; how it was run: as §3
Candida tropicalis [36] = assay: Antimicrobial activity against Candida tropicalis at 24 hrs; how it was run: as §4
Homo sapiens [37] = species: Homo sapiens; assay: Mortality rate in Candida parapsilosis infected candidemia patient; how it was run: as §6
Candida parapsilosis [38] = assay: Ratio of AUC in candidemia patient to MIC against Candida parapsilosis; how it was run: as §2
Clavispora lusitaniae [39] = assay: Antimicrobial activity against Candida lusitaniae at 24 hrs; how it was run: as §4
Nakaseomyces glabratus [40] = assay: Ratio of weight normalized daily dose in candidemia patient to MIC at 24 hrs against Candida glabrata; how it was run: as §3
Candida [41] = assay: Ratio of AUC in non-surviving candidemia patient to MIC at 48 hrs against Candida species; how it was run: as §2
Clavispora lusitaniae [42] = assay: Ratio of weight normalized daily dose in candidemia patient to MIC against Candida lusitaniae; how it was run: as §3

OC(Cn1cncn1)(Cn1cncn1)c1ccc(F)cc1F [FLUCONAZOLE]
Activity (Homo sapiens [1]): 18%
Ratio (Candida [2]): 775
Ratio (Nakaseomyces glabratus [3]): 1.51
Activity (Homo sapiens [4]): 50%
MIC50 (Clavispora lusitaniae [5]): 0.5 µg/mL (≈ 1.63 µM)
MIC90 (Clavispora lusitaniae [5]): 8 µg/mL (≈ 26.1 µM)
Ratio (Candida albicans [6]): 15.4
Ratio (Candida [7]): 10.7
Activity (Homo sapiens [8]): 18%
Ratio (Candida tropicalis [9]): 11.4
RatioAUC/MIC (Candida albicans [10]): 946
RatioAUC/MIC (Candida tropicalis [11]): 657
MIC50 (Nakaseomyces glabratus [12]): 0.5 µg/mL (≈ 1.63 µM)
MIC90 (Nakaseomyces glabratus [12]): 8 µg/mL (≈ 26.1 µM)
Ratio (Homo sapiens [13]): 6.1
Ratio (Candida albicans [14]): 15.39
MIC50 (Nakaseomyces glabratus [15]): 4 µg/mL (≈ 13.1 µM)
Ratio (Candida [16]): 614
MIC50 (Candida parapsilosis [17]): 1.25 µg/mL (≈ 4.08 µM)
Activity (Homo sapiens [18]): 50%
Ratio (Candida albicans [19]): 13.17
MIC50 (Candida albicans [20]): 0.25 µg/mL (≈ 0.816 µM)
Ratio (Nakaseomyces glabratus [21]): 1.9
Activity (Homo sapiens [22]): 0%
Activity (Homo sapiens [23]): 33.3%
MIC50 (Candida parapsilosis [24]): 0.5 µg/mL (≈ 1.63 µM)
MIC90 (Candida parapsilosis [24]): 8 µg/mL (≈ 26.1 µM)
Activity (Homo sapiens [25]): 50%
MIC50 (Candida tropicalis [26]): 0.5 µg/mL (≈ 1.63 µM)
MIC90 (Candida tropicalis [26]): 8 µg/mL (≈ 26.1 µM)
Activity (Homo sapiens [27]): 16.3%
RatioAUC/MIC (Clavispora lusitaniae [28]): 232
Ratio (Candida parapsilosis [29]): 10.7
Activity (Homo sapiens [30]): 36.4%
MIC50 (Candida albicans [31]): 0.5 µg/mL (≈ 1.63 µM)
MIC90 (Candida albicans [31]): 8 µg/mL (≈ 26.1 µM)
RatioAUC/MIC (Nakaseomyces glabratus [32]): 182
Activity (Candida [33]): 13.3
Activity (Homo sapiens [34]): 50%
Ratio (Candida [35]): 7
MIC50 (Candida tropicalis [36]): 1 µg/mL (≈ 3.27 µM)
Activity (Homo sapiens [37]): 0%
RatioAUC/MIC (Candida parapsilosis [38]): 635
MIC50 (Clavispora lusitaniae [39]): 2 µg/mL (≈ 6.53 µM)
Ratio (Nakaseomyces glabratus [40]): 1.88
Ratio (Candida [41]): 496
Ratio (Clavispora lusitaniae [42]): 3.3
